≈ marks a conversion by molar mass, not a printed value. Calls of active or inactive are those of the source. How the calls were made is not given here.
How the values were obtained:
Bacillus subtilis [1] = assay: Antibacterial activity against Bacillus subtilis at 1 mM by almar blue dye reduction assay; type: functional, organism-based
Method in brief: (§1)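 Single-point primary screen at 1 mM using Alamar Blue dye reduction as the growth read-out.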

Escherichia coli [2] = assay: Antibacterial activity against Escherichia coli at 1 mM by almar blue dye reduction assay; type: functional, organism-based; method in brief: as §1
Cryptococcus neoformans [3] = assay: Antifungal activity against Cryptococcus neoformans at 1 mM by almar blue dye reduction assay; type: functional, organism-based; method in brief: as §1
Candida albicans [4] = assay: Antifungal activity against Candida albicans at 1 mM by almar blue dye reduction assay; type: functional, organism-based; method in brief: as §1
Pseudomonas aeruginosa [5] = assay: Antibacterial activity against Pseudomonas aeruginosa at 1 mM by almar blue dye reduction assay; type: functional, organism-based; method in brief: as §1
Saccharomyces cerevisiae [6] = assay: Antifungal activity against Saccharomyces cerevisiae at 1 mM by almar blue dye reduction assay; type: functional, organism-based; method in brief: as §1
Staphylococcus aureus [7] = assay: Antibacterial activity against Staphylococcus aureus at 1 mM by almar blue dye reduction assay; type: functional, organism-based; method in brief: as §1
Bacillus cereus [8] = assay: Antibacterial activity against Bacillus cereus at 1 mM by almar blue dye reduction assay; type: functional, organism-based; method in brief: as §1
Bacillus anthracis [9] = assay: Antibacterial activity against Bacillus anthracis by almar blue dye reduction assay; type: functional
Bacillus anthracis [10] = assay: Antibacterial activity against Bacillus anthracis at 1mM by almar blue dye reduction assay; type: functional, organism-based
Cryptococcus neoformans [11] = assay: Antifungal activity against Cryptococcus neoformans at by almar blue dye reduction assay; type: functional
Method in brief: (§2)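 Compounds advanced from the 1 mM screen were tested over a dilution series, with a top concentration of 1 mM, using Alamar Blue dye reduction. MIC is the lowest concentration with no dye reduction. Where inhibition was partial with some growth at the top concentration, the value is reported as '>'.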

Bacillus cereus [12] = assay: Antibacterial activity against Bacillus cereus by almar blue dye reduction assay; type: functional; method in brief: as §2
Staphylococcus aureus [13] = assay: Antibacterial activity against Staphylococcus aureus by almar blue dye reduction assay; type: functional; method in brief: as §2
Bacillus subtilis [14] = assay: Antibacterial activity against Bacillus subtilis by almar blue dye reduction assay; type: functional; method in brief: as §2
Saccharomyces cerevisiae [15] = assay: Antifungal activity against Saccharomyces cerevisiae by almar blue dye reduction assay; type: functional; method in brief: as §2
Candida albicans [16] = assay: Antifungal activity against Candida albicans by almar blue dye reduction assay; type: functional; method in brief: as §2
Pseudomonas aeruginosa [17] = assay: Antimicrobial activity against Pseudomonas aeruginosa by almar blue dye reduction assay; type: functional; method in brief: as §2
Escherichia coli [18] = assay: Antibacterial activity against Escherichia coli by almar blue dye reduction assay; type: functional; method in brief: as §2

SMILES	Activity (Bacillus subtilis [1])	Activity (Escherichia coli [2])	Activity (Cryptococcus neoformans [3])	Activity (Candida albicans [4])	Activity (Pseudomonas aeruginosa [5])	Activity (Saccharomyces cerevisiae [6])	Activity (Staphylococcus aureus [7])	Activity (Bacillus cereus [8])	MIC (Bacillus anthracis [9])	Activity (Bacillus anthracis [10])	MIC (Cryptococcus neoformans [11])	MIC (Bacillus cereus [12])	MIC (Staphylococcus aureus [13])	MIC (Bacillus subtilis [14])	MIC (Saccharomyces cerevisiae [15])	MIC (Candida albicans [16])	MIC (Pseudomonas aeruginosa [17])	MIC (Escherichia coli [18])
C[C@H](C[C@@H]1CC[C@H]([C@@H](C)C(=O)N(C)Cc2ccccc2)O1)n1cc(C#Cc2ccccn2)nn1	inactive	inactive	inactive	inactive	inactive	inactive	inactive	inactive	> 430 µg/mL	–	–	–	–	–	–	–	–	–
CCN(CC)C(=O)[C@H](C)[C@H]1CC[C@@H](C[C@@H](C)n2cc(C#CCOc3cccc(OC)c3OC)nn2)O1	inactive	inactive	–	inactive	inactive	inactive	inactive	inactive	–	inactive	480 µg/mL (≈ 963 µM)	–	–	–	–	–	–	–
C[C@H](C[C@@H]1CC[C@H]([C@@H](C)C(=O)N(C)Cc2ccccc2)O1)n1cc(C#CCN(C)CCc2ccccc2)nn1	–	inactive	–	inactive	inactive	inactive	–	–	250 µg/mL (≈ 474 µM)	–	500 µg/mL (≈ 947 µM)	250 µg/mL (≈ 474 µM)	500 µg/mL (≈ 947 µM)	250 µg/mL (≈ 474 µM)	–	–	–	–
C[C@H](C[C@@H]1CC[C@H]([C@@H](C)C(=O)N(C)Cc2ccccc2)O1)n1cc(C#CCC2CCCC2)nn1	inactive	inactive	–	inactive	inactive	–	inactive	–	440 µg/mL (≈ 951 µM)	–	219 µg/mL (≈ 473 µM)	440 µg/mL (≈ 951 µM)	–	–	220 µg/mL (≈ 476 µM)	–	–	–
CCOC(=O)C#Cc1cn([C@H](C)CC2CCC([C@@H](C)C(=O)N3CCN(CC4CCCO4)CC3)O2)nn1 (single isomer, unassigned)	–	–	–	–	–	–	–	–	> 480 µg/mL	–	480 µg/mL (≈ 957 µM)	240 µg/mL (≈ 478 µM)	120 µg/mL (≈ 239 µM)	240 µg/mL (≈ 478 µM)	240 µg/mL (≈ 478 µM)	240 µg/mL (≈ 478 µM)	480 µg/mL (≈ 957 µM)	120 µg/mL (≈ 239 µM)
CCCCN(CC#Cc1cn([C@H](C)C[C@@H]2CC[C@H]([C@@H](C)C(=O)N(C)Cc3ccccc3)O2)nn1)CCCC	–	inactive	–	inactive	inactive	inactive	–	–	500 µg/mL (≈ 958 µM)	–	250 µg/mL (≈ 479 µM)	250 µg/mL (≈ 479 µM)	500 µg/mL (≈ 958 µM)	250 µg/mL (≈ 479 µM)	–	–	–	–
C[C@H](C[C@@H]1CC[C@H]([C@@H](C)C(=O)N2CCN(CC3CCCO3)CC2)O1)n1cc(C#Cc2ccc(-c3ccccc3)cc2)nn1 (stereo not given in full)	–	inactive	inactive	inactive	inactive	inactive	inactive	inactive	–	inactive	–	–	–	560 µg/mL (≈ 963 µM)	–	–	–	–
CCCCCC#Cc1cn([C@H](C)C[C@@H]2CC[C@H]([C@@H](C)C(=O)N(C)Cc3ccccc3)O2)nn1	inactive	inactive	–	inactive	inactive	–	inactive	–	430 µg/mL (≈ 954 µM)	–	430 µg/mL (≈ 954 µM)	640 µg/mL (≈ 1420 µM)	–	–	430 µg/mL (≈ 954 µM)	–	–	–
C[C@H](C[C@@H]1CC[C@H]([C@@H](C)C(=O)N2CCN(CC3CCCO3)CC2)O1)n1cc(C#Cc2cccc3ccccc23)nn1 (stereo not given in full)	inactive	inactive	inactive	inactive	inactive	inactive	inactive	inactive	263 µg/mL (≈ 473 µM)	inactive	–	260 µg/mL (≈ 468 µM)	–	790 µg/mL (≈ 1420 µM)	–	–	–	–
C[C@H](C[C@@H]1CC[C@H]([C@@H](C)C(=O)N2CCN(CC3CCCO3)CC2)O1)n1cc(C#Cc2ccc(C(F)(F)F)cc2)nn1 (stereo not given in full)	–	inactive	inactive	inactive	inactive	inactive	inactive	inactive	–	inactive	–	–	–	820 µg/mL (≈ 1430 µM)	–	–	–	–
C[C@H](C[C@@H]1CC[C@H]([C@@H](C)C(=O)N2CCN(CC3CCCO3)CC2)O1)n1cc(C#CCOc2cccc(-c3ccccc3)c2)nn1 (stereo not given in full)	–	inactive	–	–	inactive	–	inactive	–	> 590 µg/mL	–	290 µg/mL (≈ 474 µM)	150 µg/mL (≈ 245 µM)	–	880 µg/mL (≈ 1440 µM)	290 µg/mL (≈ 474 µM)	590 µg/mL (≈ 964 µM)	–	–
Cc1cccc(NC(=O)OCC#Cc2cn([C@H](C)CC3CCC([C@@H](C)C(=O)N4CCN(CC5CCCO5)CC4)O3)nn2)c1 (single isomer, unassigned)	inactive	inactive	inactive	inactive	inactive	inactive	inactive	–	–	inactive	–	570 µg/mL (≈ 962 µM)	–	–	–	–	–	–
CCCCN(CC#Cc1cn([C@H](C)C[C@@H]2CC[C@H]([C@@H](C)C(=O)N3CCN(CC4CCCO4)CC3)O2)nn1)CCCC (stereo not given in full)	–	inactive	inactive	inactive	inactive	inactive	inactive	inactive	–	inactive	–	–	–	820 µg/mL (≈ 1440 µM)	–	–	–	–

From ChEMBL document CHEMBL1155099, “Natural products in parallel synthesis: triazole libraries of nonactic acid” (2008)
